Data published in paper PMC12675685 (Parasitology Research, 2025).
“Also recorded” adds a separate entry of the source. Structures can show the parent of a compound that is named as a salt. Where two headings read alike, the source gives them in different places.

Columns and labels:
[1] = test system: B. microti; details: ref Nehrbass-Stuedli et al. [2011], cited from earlier work
[2] = test system: Babesia sp. Xinjiang; experiment: Anti-proliferation assay in Babesia sp. Xinjiang; assay type: cell-based; details: for inhibition of BxjG5 growth in vitro, in words: 48, 72 and 96 h; for inhibitory effect on BxjG5 proliferation: concentrations increased to 200 μM, data not shown
Procedure, shortened: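 Monoclonal BxjG5 line grown in RPMI 1640 with 20% FBS and 5% fresh sheep RBCs, 37 °C, humidified 5% CO2. Cultures seeded at 1% parasitemia with serial dilutions in medium (200 μΜ to 0.005 μΜ), run 48, 72 or 96 h, with drug-containing medium renewed every 48 h. DMSO controls (≤0.4%). Parasitemia counted on Giemsa smears (2,000–4,000 RBCs), inhibition taken relative to control, and curves fitted. Three experiments, triplicate wells.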

[3] = test system: Babesia microti; experiment: In vivo anti-Babesia activity in B. microti-infected BALB/c mice; details: for effect on B. microti parasite burden in vivo, in words: furamidine 2 mg/kg bw, BIX-01294 10 mg/kg bw, DA 30 mg/kg bw i.p.
[4] = test system: Babesia duncani; experiment: In vivo anti-Babesia activity in B. duncani-infected hamsters; set-up: species or system LVG Golden Syrian Hamsters; details: for effect on B. duncani growth in vivo, in words / day post-treatment on which mortality reached 100% / mean parasitemia (parasite burden): furamidine 2 mg/kg bw; for effect on B. duncani growth in vivo, in words: BIX-01294 7.35 mg/kg bw i.p.; for day post-treatment on which mortality reached 100% / mean parasitemia (parasite burden): i.p. daily for five days, BIX-01294 7.35 mg/kg bw
Procedure, shortened: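 Twenty 12-week-old hamsters were infected i.p. with 2,500 B. duncani-infected RBCs and split randomly into four equal groups. Dosing began once parasites appeared on Giemsa smears (parasitemia ≈ 1%): 200 μl i.p. daily for five days of vehicle (DMSO/PBS 1:1), test compounds or diminazene aceturate 20 mg/kg bw. Parasitemia was followed on smears and survival recorded. Groups were compared by one-way ANOVA with Tukey–Kramer.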

[5] = test system: MDOK cells; experiment: Cytotoxicity on host cells; assay type: cell-based, sheep; details: for toxicity to MDOK cells, relative level: compared among the tested compounds; for IC50: read-out: IC50 in MDOK cells, CCK-8
[6] = test system: Babesia divergens; details: cited from earlier work; for IC50: read-out: IC50 on B. divergens, ref Nehrbass-Stuedli et al. [2011]
[7] = In vivo safety evaluation of furamidine in healthy BALB/c mice; details: 2 mg/kg bw i.p. daily for 5 consecutive days
Procedure, shortened: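 Healthy female BALB/c mice, 6–8 weeks old (n = 5/group), received vehicle (DMSO/PBS) or test compound i.p. daily for 5 days. Clinical signs were checked twice daily and weight each morning before dosing. Blood was taken retro-orbitally under isoflurane 24 h after the last dose: EDTA-K2 blood for haematology, serum for biochemistry. Livers were fixed in 4% paraformaldehyde and stained with H&E.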

[8] = test system: Plasmodium falciparum; details: read-out: IC50 against Plasmodium falciparum; ref Malmquist et al. [2012]; cited from earlier work
[9] = Babesia, 48 h, read-out: IC50 in Babesia sp. Xinjiang
[10] = Babesia, 72 h, read-out: IC50 in Babesia sp. Xinjiang
[11] = Babesia, 96 h, read-out: IC50 in Babesia sp. Xinjiang
[12] = Babesia, 96 h, read-out: IC50 on BxjG5 growth

In the case of N=C(N)c1ccc(-c2ccc(-c3ccc(C(=N)N)cc3)o2)cc1 [Furamidine], the “complete suppression of parasites through” value ([1]; 3.125 mg/kg) is listed as 13 days, the “anti-parasite activity in B. microti-infected NMRI mouse model, in words” value ([1]; 25 mg/kg) is listed as “totally cure” and the “inhibition of BxjG5 growth in vitro, in words” value [2] is listed as “effectively inhibit BxjG5 growth in vitro at nanomolar concentrations”. The IC50 [2, 9] was 0.03 µM, the IC50 ([2]; Babesia, read-out: IC50 on BxjG5) was 0.02 µM and the “complete suppression of parasitemia up to day” value ([3]; furamidine 2 mg/kg) was 50 dpi. The “day posttreatment on which parasitemia peaked” value ([3]; furamidine 2 mg/kg bw i.p.) was 3 days, the “effect on B. duncani growth in vivo, in words” value [4] was “effectively inhibited the growth; also recorded: did not completely eliminate parasites” and the “day post-treatment on which mortality reached 100%” value [4] was 6 days. For the same molecule, the “mean parasitemia (parasite burden)” value [4] was “less than 10%”, the “toxicity to MDOK cells, relative level” value [5] was “intermediate levels” and the IC50 ([5]; 24 h) was 98.81 ± 0.6 µM. For the same molecule, the IC50 ([5]; 48 h) was 45.36 ± 0.43 µM, the IC50 ([5]; 72 h) was 43.01 ± 0.24 µM and the IC50 ([6]; strain 1903) was 0.0368 µM. The IC50 ([6]; strain 4201) was 0.0358 µM, the “body weight gain versus vehicle control” value [7] was “no significant difference” and the “hematological and biochemical analyses versus vehicle control” value [7] was “no significant differences”. The “liver histopathology (H&E)” value [7] was “appeared normal”.
In the case of CCOCC1(COCC)CCC(c2[nH]ncc2CN(C)CCNC)CC1.Cl.Cl.Cl [GSK3368715], the “inhibitory effect on BxjG5 proliferation” value [2] is reported as “did not observe any obvious inhibitory effect”, the IC50 ([2]; read-out: IC50 in Babesia sp. Xinjiang, 48 h incubation, BxjG5) is reported as greater than 200 µM and the IC50 ([2]; read-out: IC50 in Babesia sp. Xinjiang, 72 h incubation, BxjG5) is reported as greater than 200 µM. The IC50 ([2]; read-out: IC50 in Babesia sp. Xinjiang, 96 h incubation, BxjG5) was greater than 200 µM, the IC50 ([5]; 24 h) was greater than 100 µM and the IC50 ([5]; 48 h) was greater than 100 µM. For the same molecule, the IC50 ([5]; 72 h) was greater than 100 µM.
CCCc1cc(C)[nH]c(=O)c1CNC(=O)c1cc(-c2ccnc(N3CCN(C)CC3)c2)cc2c1cnn2C(C)C [GSK343] showed an IC50 [2, 9] of 7.25 ± 0.75 µM, an IC50 [2, 10] of 6.88 ± 0.51 µM and an IC50 [2, 11] of 7.04 ± 0.56 µM.
In the case of CC(=O)NCC(=O)O.CC(=O)NCC(=O)O.N=C(N)c1ccc(N=NNc2ccc(C(=N)N)cc2)cc1 [DA, Diminazene Aceturate], the “effect on B. microti parasite burden in vivo, in words” value [3] is reported as “effectively decreased the parasite burden” and the “deaths until day 43 posttreatment” value ([4]; DA 20 mg/kg bw i.p. daily for five days) is reported as 0/4.
Work on Cc1cn(CCN2CCN(c3ccccc3-c3cc(C#N)cc(C(=O)NCCCN4CCCC4)c3)CC2)c2ccccc12 [LLY-507] yielded an IC50 [2, 9] of 4.02 ± 0.74 µM, an IC50 [2, 10] of 3.25 ± 0.46 µM and an IC50 [2, 11] of 2.58 ± 0.63 µM. The “inhibition rate on MDOK cells” value ([5]; concentrations exceeded 10 μM) was “greater than 70%”.
With Nc1ncnc2c1ncn2[C@@H]1O[C@H](C[C@@H](N)CC[C@H](N)C(=O)O)[C@@H](O)[C@H]1O [Sinefungin] the IC50 [2, 9] was 2.14 ± 0.07 µM, the IC50 [2, 10] was 2.25 ± 0.34 µM and the IC50 [2, 11] was 2.89 ± 1.1 µM. The “inhibition rate on MDOK cells” value ([5]; concentrations increased to 100 μM) was less than 30%.
COc1cc2nc(N3CCCN(C)CC3)nc(NC3CCN(Cc4ccccc4)CC3)c2cc1OC [BIX-01294] showed an IC50 [2, 9] of 0.47 ± 0.1 µM, an IC50 [2, 10] of 0.35 µM and an IC50 [2, 11] of 0.29 µM. The IC50 [2, 12] was 0.29 to 0.47 µM, the “effect on B. microti parasite burden in vivo, in words” value [3] was “did not appear to inhibit Babesia growth in vivo” and the “effect on B. duncani growth in vivo, in words” value [4] was “did not appear to inhibit Babesia growth in vivo”. For the same molecule, the “day post-treatment on which mortality reached 100%” value [4] was 2 days, the “mean parasitemia (parasite burden)” value [4] was “approximately 20%” and the IC50 [8] was 0.075 ± 0.036 µM. The “inhibitory activity against B. divergens in vitro, in words” value ([6]; ref Vanheer and Kafsack [2021]) was “moderate inhibitory activity”.
For O=C(Nc1cccc(C2=NCCN2)c1)Nc1cccc(C2=NCCN2)c1 [Imidocarb dipropionate], the “inhibition of BxjG5 growth in vitro, in words” value [2] was “effectively inhibit BxjG5 growth in vitro at nanomolar concentrations”, the IC50 [2, 10] was 0.03 µM and the IC50 [2, 11] was 0.02 µM. The “toxicity to MDOK cells, relative level” value [5] was “intermediate levels”.
CN1C(=O)[C@@]23C[C@]4([C@]56C[C@@]78SS[C@@](CO)(C(=O)N7[C@H]5Nc5ccccc56)N(C)C8=O)c5ccccc5N[C@@H]4N2C(=O)[C@]1(CO)SS3 [Chaetocin] showed an IC50 [2, 9] greater than 200 µM, an IC50 [2, 10] greater than 200 µM and an IC50 [2, 11] greater than 200 µM. The “inhibitory effect on BxjG5 proliferation” value [2] was “did not observe any obvious inhibitory effect” and the “inhibition rate on MDOK cells” value ([5]; concentrations exceeded 10 μM) was “greater than 70%”.
Work on CCCc1cc(C)[nH]c(=O)c1CNC(=O)c1cc(-c2ccc(N3CCN(C(C)C)CC3)nc2)cc2c1cnn2C(C)C [UNC-1999] yielded an IC50 [2, 9] of 5.15 ± 1.31 µM, an IC50 [2, 10] of 3.88 ± 1 µM and an IC50 [2, 11] of 4.7 ± 1.03 µM. For the same molecule, the “inhibition rate on MDOK cells” value ([5]; concentrations exceeded 10 μM) was “greater than 70%”.
In the case of O=C([C@@H](Cc1cccc(C(F)(F)F)c1)NS(=O)(=O)c1cc(F)c2c(c1)CCNC2)N1CCCC1 [PFI-2 hydrochloride], the IC50 [2, 9] is reported as 16.5 ± 0.86 µM, the IC50 [2, 10] is reported as 10.7 ± 0.82 µM and the IC50 [2, 11] is reported as 17.5 ± 1.09 µM.
In the case of CCN(CC)Cc1cc(Nc2ccnc3cc(Cl)ccc23)ccc1O [Amodiaquine], the IC50 [2, 9] is reported as 33.2 ± 2.19 µM, the IC50 [2, 10] is reported as 23.9 ± 1.47 µM and the IC50 [2, 11] is reported as 26.6 ± 1.49 µM. The IC50 [2, 12] was roughly 26 µM and the “toxicity to MDOK cells, relative level” value [5] was “intermediate levels”.
